The text below walks through data of ChEMBL document CHEMBL1124118, “Design, synthesis, and antineoplastic activity of 2'-deoxy-2'-methylidenecytidine” (J Med Chem, 1988).

Converted amounts (≈) assume the structure as drawn.

The term IC50 denotes the concentration that inhibits the measured activity by half. Read a high IC50 as weaker potency.

Holding throughout (type): functional, cell-based
One test concerns CCRF-CEM. The test is described as follows: In vitro inhibitory effect on growth of human T-cell acute lymphoblastoid leukemic CCRFCEM cell lines. The method, boiled down:
(§1)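 MTT growth-inhibition assay (Carmichael method). Tumor cells seeded at 1 × 10^4 per well and incubated with or without compound for 72 h. MTT then added and OD(550-660 nm) read. % inhibition = [1 − (OD sample / OD control)] × 100. IC50 (μg/mL) taken as the concentration giving 50% inhibition of cell growth.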

A further test concerns K562. Description: In vitro inhibitory effect on growth of human chronic myelogenous leukemic K562 cell lines. The method, boiled down: as §1
A further test concerns L1210. Description: In vitro inhibitory effect on growth of mouse leukemic L1210 cell lines. In short, it runs like this: as §1
The next test has as its system MOLT-4. Description: In vitro inhibitory effect on growth of human T-cell acute lymphoblastic leukemic MOLT 4 cell lines. In short, it runs like this: as §1
A further test relates to SW480. The test is described as follows: In vitro inhibitory effect on growth of human colon adenocarcinoma cell lines (SW480). The method, boiled down:
as §1

A further test concerns T-24. The test is described as follows: In vitro inhibitory effect on growth of human bladder transitional-carcinoma cell lines (T24). The method, boiled down:
as §1

A further test deals with TE-2. The test is described as follows: In vitro inhibitory effect on growth of human esophagus […] cell lines (TE2). In short, it runs like this:
as §1

For test [1], the system named is PC10. Description: In vitro inhibitory effect on growth of human lung squamous cell carcinom cell lines (PC10). In short, it runs like this: as §1
In test [2] the test system is PC10. The test is described as follows: In vitro inhibitory effect on growth of human lung squamous cell carcinoma cell lines (PC10). The method, boiled down:
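Cells seeded at 1 × 10^4/well and incubated with or without compound for 72 h. MTT was then added and OD(550-660 nm) was read. % inhibition = [1 − (OD of sample well / OD of control well)] × 100. IC50 (μg/mL) is the concentration giving 50% inhibition of cell growth.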

With `C=C1C(n2ccc(N)nc2=O)O[C@H](CO)[C@@H]1O` (some centres undefined), the IC50 was determined as 0.047 µg/mL (≈ 0.196 µM) with CCRF-CEM; 1.2 µg/mL (≈ 5.02 µM) in the test on K562; 0.11 µg/mL (≈ 0.46 µM) in the test with L1210; 0.025 µg/mL (≈ 0.105 µM) with MOLT-4; 3.8 µg/mL (≈ 15.9 µM) in the test with SW480; 3.7 µg/mL (≈ 15.5 µM) in the test with T-24. In addition, the IC50 in the test with TE-2 amounted to 2.9 µg/mL (≈ 12.1 µM); in the test with PC10 [1], 60.5 µg/mL (≈ 253 µM).
With `Nc1ccn([C@@H]2O[C@H](CO)[C@@H](O)[C@@H]2O)c(=O)n1` [CYTARABINE], the IC50 was 0.065 µg/mL (≈ 0.267 µM) with CCRF-CEM; 3.2 µg/mL (≈ 13.2 µM) in the test on K562; 0.097 µg/mL (≈ 0.399 µM) with L1210; 0.056 µg/mL (≈ 0.23 µM) in the test with MOLT-4; > 100 µg/mL with PC10 [2]; > 100 µg/mL in the test on SW480. For the same compound, the half-inhibitory concentration (IC50) with T-24 and in the test with TE-2 was > 100 µg/mL in each case.
On to `O=c1[nH]cc(F)c(=O)[nH]1` [FLUOROURACIL], for which the IC50 was 40 µg/mL (≈ 308 µM) in the test on CCRF-CEM; 38 µg/mL (≈ 292 µM) in the test on K562; 0.32 µg/mL (≈ 2.46 µM) with L1210; 3.8 µg/mL (≈ 29.2 µM) with MOLT-4; > 100 µg/mL in the test on PC10 [2]; 3.3 µg/mL (≈ 25.4 µM) in the test with SW480. For the same compound, the half-maximal inhibitory concentration (IC50) with T-24 was 6.1 µg/mL (≈ 46.9 µM); in the test on TE-2 it was 3.9 µg/mL (≈ 30 µM).
